In ChEMBL document CHEMBL1136809, “Synthesis and structure-affinity relationships of novel N-(1-ethyl-4-methylhexahydro-1,4-diazepin-6-yl)pyridine-3-carboxamides with potent serotonin 5-HT3 and dopamine D2 receptor antagonistic activity” (J Med Chem, 2003):

How the values were obtained:
[1] = target: T1, 5-hydroxytryptamine receptor 4 (Cavia porcellus, UniProt O70528); assay: Inhibition of [3H]GR-113808 binding to guinea pig striatum 5-hydroxytryptamine 4 receptor; format: tissue-based
D(2) dopamine receptor [2] = target: T2, D(2) dopamine receptor (Rattus norvegicus, UniProt P61169); assay: Affinity of compound towards Dopamine receptor D2 in rat striatum using [3H]spiperone as radioligand; format: tissue-based
In short: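 Competition binding against [3H]spiperone in rat striatal (brain synaptic) membranes. IC50 is the concentration giving 50% inhibition of specific radioligand binding, in nM, derived by linear regression (Probit analysis). Reported as mean with 95% confidence limits.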

[3] = target: T3, Serotonin 3 (5-HT3) receptor (Rattus norvegicus, UniProt P35563+Q9JJ16); assay: Concentration required to inhibit the binding of radioligand [3H]GR-65630 to serotonin 5-hydroxytryptamine-3 receptor (5-HT 3 receptor)in rat brain cortical membrane; format: tissue-based
T3 sequence (P35563 whole entry): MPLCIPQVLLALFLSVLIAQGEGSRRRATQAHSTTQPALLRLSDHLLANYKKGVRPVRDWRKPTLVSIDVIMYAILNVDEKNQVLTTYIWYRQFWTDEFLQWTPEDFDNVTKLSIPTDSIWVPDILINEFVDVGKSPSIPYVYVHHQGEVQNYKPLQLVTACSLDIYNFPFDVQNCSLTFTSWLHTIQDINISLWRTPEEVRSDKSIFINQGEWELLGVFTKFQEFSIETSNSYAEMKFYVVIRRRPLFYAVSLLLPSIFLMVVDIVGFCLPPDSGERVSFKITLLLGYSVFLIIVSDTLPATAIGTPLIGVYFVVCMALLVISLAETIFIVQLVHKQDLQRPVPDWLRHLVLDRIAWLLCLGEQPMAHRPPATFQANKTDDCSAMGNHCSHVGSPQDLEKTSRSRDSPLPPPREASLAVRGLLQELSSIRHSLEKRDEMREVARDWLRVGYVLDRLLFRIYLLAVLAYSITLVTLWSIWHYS
T3 sequence (Q9JJ16 whole entry): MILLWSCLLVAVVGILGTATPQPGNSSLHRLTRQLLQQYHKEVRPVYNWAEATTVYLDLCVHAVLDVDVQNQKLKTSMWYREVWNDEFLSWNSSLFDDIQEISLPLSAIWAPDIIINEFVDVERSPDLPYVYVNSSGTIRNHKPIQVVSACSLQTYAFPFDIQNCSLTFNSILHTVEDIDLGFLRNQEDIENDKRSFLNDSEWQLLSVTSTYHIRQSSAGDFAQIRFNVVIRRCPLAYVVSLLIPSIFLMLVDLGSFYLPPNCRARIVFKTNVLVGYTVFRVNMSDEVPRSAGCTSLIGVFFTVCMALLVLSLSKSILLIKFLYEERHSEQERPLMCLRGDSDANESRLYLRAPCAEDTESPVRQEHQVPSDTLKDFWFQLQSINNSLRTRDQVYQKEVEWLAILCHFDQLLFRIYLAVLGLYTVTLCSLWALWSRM

Canis familiaris [4] = assay: Percent inhibition of apomorphine (0.3 mg/kg) induced emesis in dogs when 1 mg/kg of compound administered perorally; format: functional; settings: Canis lupus familiaris, route oral
In short: (§1)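 Male beagle dogs weighing 10–16 kg, in groups of three to six, were pretreated orally with test compound. Apomorphine hydrochloride (0.3 mg/kg) was injected subcutaneously 2 h later to elicit emesis.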

D(2) dopamine receptor [5] = target: T2, D(2) dopamine receptor; assay: Inhibition of the binding of radioligand [3H]spiperone to dopamine receptor D2 in rat brain synaptic membrane; format: cell membranes
[6] = target: T3, Serotonin 3 (5-HT3) receptor; assay: Concentration of compound required to inhibit the binding of radioligand [3H]GR-65630 to 5-hydroxytryptamine 3 receptor in rat brain cortical membrane; format: cell membranes
In short: (§2)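 Displacement of [³H]GR65630 from rat cerebral cortex membranes, following an earlier [³H]quipazine binding protocol. IC50, the concentration giving 50% inhibition of specific binding, in nM by probit (linear regression) analysis. Values given as mean with 95% confidence limits.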

[7] = target: T1, 5-hydroxytryptamine receptor 4; assay: Concentration of compound required to inhibit the binding of radioligand [3H]GR-113808 to 5-hydroxytryptamine 4 receptor in guinea pig striatum; format: tissue-based
[8] = target: T1, 5-hydroxytryptamine receptor 4; assay: Concentration of compound required to inhibit the binding of radioligand [3H]GR-113808 to serotonin 5-hydroxytryptamine 4 receptor in guinea-pig striatum; format: tissue-based
[9] = target: T3, Serotonin 3 (5-HT3) receptor; assay: Inhibition of [3H]GR-65630 binding to rat cortical membrane serotonin 5-hydroxytryptamine 3 receptor
Canis familiaris [10] = assay: Effective dose for inhibition of apomorphine (0.3 mg/kg) induced emesis in dogs when 1 mg/kg of compound administered perorally; format: functional, Canis lupus familiaris; settings: route oral; in short: as §1
D(3) dopamine receptor [11] = target: T4, D(3) dopamine receptor (Rattus norvegicus, UniProt P19020); assay: Concentration of compound required to inhibit the binding of radioligand [3H](R)-7-OH-DPAT to Dopamine receptor D3 in rat striatum; format: tissue-based
D(2) dopamine receptor [12] = target: T2, D(2) dopamine receptor; assay: Affinity towards Dopamine receptor D2 in rat striatum using [3H]spiperone as radioligand; format: tissue-based
[13] = target: T3, Serotonin 3 (5-HT3) receptor; assay: Concentration of compound required to inhibit the binding of radioligand [3H]GR-65630 to serotonin 5-hydroxytryptamine 3 receptor in rat cortical membrane; format: cell membranes; in short: as §2
D(2) dopamine receptor [14] = target: T2, D(2) dopamine receptor; assay: Concentration of compound required to inhibit the binding of radioligand [3H]-spiperone to Dopamine receptor D2 in rat striatum; format: tissue-based
In short: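 Competition binding against [³H]spiperone in rat striatum. IC50, the concentration inhibiting 50% of specific radioligand binding, in nM by probit (linear regression) analysis. Reported as mean with 95% confidence limits.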

D(3) dopamine receptor [15] = target: T4, D(3) dopamine receptor; assay: Concentration of compound required to inhibit the binding of radioligand [3H](R)-7-OH-DPAT to Dopamine receptor D3 in rat striatum.
[16] = target: T1, 5-hydroxytryptamine receptor 4; assay: Concentration of compound required to inhibit the binding of radioligand [3H]GR-113808 to 5-hydroxytryptamine 4 receptor in guinea-pig striatum; format: tissue-based
[17] = Canis lupus familiaris, read-out: ED50

T1 sequence (O70528 whole entry): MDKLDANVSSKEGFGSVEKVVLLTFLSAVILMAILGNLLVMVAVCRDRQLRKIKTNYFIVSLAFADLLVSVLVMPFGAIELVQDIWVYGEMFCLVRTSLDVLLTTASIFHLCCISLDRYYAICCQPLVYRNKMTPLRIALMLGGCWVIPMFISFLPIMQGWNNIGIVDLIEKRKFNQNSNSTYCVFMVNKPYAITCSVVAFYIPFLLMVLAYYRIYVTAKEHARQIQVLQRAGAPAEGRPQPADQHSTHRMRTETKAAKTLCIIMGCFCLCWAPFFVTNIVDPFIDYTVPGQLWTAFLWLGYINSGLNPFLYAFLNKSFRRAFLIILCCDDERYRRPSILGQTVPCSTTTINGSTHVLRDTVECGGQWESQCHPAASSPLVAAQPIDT
T2 sequence (P61169 whole entry): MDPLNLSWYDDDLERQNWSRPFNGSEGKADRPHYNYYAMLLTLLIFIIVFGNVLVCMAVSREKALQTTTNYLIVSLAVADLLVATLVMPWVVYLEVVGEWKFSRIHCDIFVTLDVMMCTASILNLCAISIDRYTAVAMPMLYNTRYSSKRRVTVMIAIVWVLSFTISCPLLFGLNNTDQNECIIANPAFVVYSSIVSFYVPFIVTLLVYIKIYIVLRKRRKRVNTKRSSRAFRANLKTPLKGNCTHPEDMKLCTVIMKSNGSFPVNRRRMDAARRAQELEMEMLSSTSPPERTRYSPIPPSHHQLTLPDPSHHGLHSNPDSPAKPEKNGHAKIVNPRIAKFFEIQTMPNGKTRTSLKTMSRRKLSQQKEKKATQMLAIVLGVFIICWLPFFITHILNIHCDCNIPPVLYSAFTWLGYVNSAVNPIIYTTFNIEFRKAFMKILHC
T4 sequence (P19020 whole entry): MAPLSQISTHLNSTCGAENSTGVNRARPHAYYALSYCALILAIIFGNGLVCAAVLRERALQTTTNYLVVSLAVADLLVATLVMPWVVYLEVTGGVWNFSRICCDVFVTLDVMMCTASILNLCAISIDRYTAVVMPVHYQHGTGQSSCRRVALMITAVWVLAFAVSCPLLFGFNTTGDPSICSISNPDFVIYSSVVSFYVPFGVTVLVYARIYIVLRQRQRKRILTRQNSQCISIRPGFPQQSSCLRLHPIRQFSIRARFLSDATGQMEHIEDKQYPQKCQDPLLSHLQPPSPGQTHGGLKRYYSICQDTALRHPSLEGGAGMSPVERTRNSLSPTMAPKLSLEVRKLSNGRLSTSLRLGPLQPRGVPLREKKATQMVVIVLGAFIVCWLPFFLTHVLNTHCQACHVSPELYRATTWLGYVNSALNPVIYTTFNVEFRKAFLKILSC

SMILES | Ki [1] [nM] | IC50 [3] [nM] | inhibition in vivo at 1 mg/kg (Canis familiaris [4]) [%] | IC50 (D(2) dopamine receptor [5]) [nM] | also measured
COc1cc(N)c(Cl)cc1C(=O)NC[C@@H]1CCN2CCC[C@@H]12 | 21 | – | – | – | Ki (D(2) dopamine receptor [2]): > 10000 nM
CCN1CCN(CC)CC(NC(=O)c2cc(Cl)c(NC)nc2OC)C1 | – | 0.65 | 53 | 27.8 | –
COc1cc(N)c(Cl)cc1C(=O)NC1CC2CCC(C1)N2Cc1ccccc1 (stereo not drawn) | 233 | – | – | – | –
CCN1CCN(C)CC(NC(=O)c2cnc(NC)nc2OC)C1 (stereo not drawn) | – | – | – | > 1000 | IC50 [6]: 157 nM
O=c1[nH]c2ccccc2n1CCCN1CCC(n2c(=O)[nH]c3cc(Cl)ccc32)CC1 [DOMPERIDONE] | – | – | – | – | IC50 [7]: > 1000 nM
CNc1nc(OC)c(C(=O)NC2CN(C)CCN(C)C2)cc1Cl | – | 1.3 | 20 | 137 | –
CCOc1nc(NC)c(Cl)cc1C(=O)NC1CN(C)CCN(CC)C1 (stereo not drawn) | – | 0.55 | 40 | 42.9 | –
CCN(CC)CCNC(=O)c1cc(Cl)c(N)cc1OC [METOCLOPRAMIDE] | 546 | 228 | 100 | – | IC50 [8]: 912 nM; Ki [9]: 210 nM; ED50 (Canis familiaris [10]; [17]): 0.45 mg/kg; IC50 (D(3) dopamine receptor [11]): 61.3 nM
CCN1CCN(C2CC2)CC(NC(=O)c2cc(Br)c(NC)nc2OC)C1 (stereo not drawn) | – | 0.69 | 25 | 12.9 | –
COc1cc(N)c(Cl)cc1C(=O)NC1CC2CCC(C1)N2C (stereo in doubt; 2) | > 1000 | – | – | – | –
CCN1CCN(CC)CC(NC(=O)c2cc(Br)c(NC)nc2OC)C1 | – | 0.59 | 69 | 20.9 | –
Cc1nccn1CC1CCc2c(c3ccccc3n2C)C1=O (stereo not drawn) [ONDANSETRON] | – | – | – | > 1000 | –
COc1cc(N)c(Cl)cc1C(=O)NC1CCN2CCCC1C2 (stereo not drawn) [RENZAPRIDE] | 40.4 | – | – | – | Ki [9]: 5.3 nM; Ki (D(2) dopamine receptor [12]): > 10000 nM
CCN1CCN(C)C[C@@H](NC(=O)c2cc(Cl)c(N)c3c2OCC3)C1 | – | 3.7 | – | 637 | –
CNc1nc(OC)c(C(=O)NC2CN(C)CCN(C3CC3)C2)cc1Br (stereo not drawn) | – | 0.76 | 14 | 47.1 | –
COc1cc(N)c(Cl)cc1C(=O)NCCN(C)Cc1ccccc1 | 867 | – | – | – | Ki [9]: > 1000 nM; Ki (D(2) dopamine receptor [12]): 24.3 nM
CCN1CCN(C)C[C@@H](NC(=O)c2cc(Cl)c(NC)nc2OC)C1 | – | – | 52 | – | –
CCN1CCN(C)C[C@@H](NC(=O)c2cc(Cl)c(OC)nc2NC)C1 | – | > 100 | – | > 1000 | –

SMILES | Ki [1] [nM] | IC50 [3] [nM] | inhibition in vivo at 1 mg/kg (Canis familiaris [4]) [%] | IC50 (D(2) dopamine receptor [5]) [nM] | also measured
CCN1CCN(C)CC(NC(=O)c2cc(Br)c(NC)nc2OC)C1 (stereo not drawn) | – | 0.97 | – | – | –
CCN1CCN(C)CC(NC(=O)c2[nH]nc3ccccc23)C1 (stereo not drawn) | – | 6.56 | – | > 1000 | –
CCN1CCN(C)CC(NC(=O)c2cc(Br)c(N(C)C)nc2OC)C1 (stereo not drawn) | – | – | 83 | – | –
CCN1CCN(C)CC(NC(=O)c2cc(Cl)cc3c2OCC3)C1 (stereo not drawn) | – | 29.9 | – | > 1000 | –
COc1cc(N)c(Cl)cc1C(=O)NC1CCN(Cc2ccccc2)CC1 [CLEBOPRIDE] | 104 | – | – | – | –
COc1cc(N)c(Cl)cc1C(=O)N[C@@H]1CN2CCC1CC2 | 383 | – | – | – | –
CCN1CCN(C)CC(NC(=O)c2cc(Cl)cc3c2OCC(=O)N3C)C1 (stereo not drawn) | – | 38.7 | – | > 1000 | –
CCN1CCN(C)C[C@@H](NC(=O)c2cc(Br)c(NC)nc2OC)C1 | – | 1.2 | 100 | 6.88 | IC50 [8]: > 10000 nM; ED50 (Canis familiaris [10]; [17]): 0.12 mg/kg; IC50 (D(3) dopamine receptor [11]): 1.13 nM
CCNc1nc(OC)c(C(=O)NC2CN(C)CCN(CC)C2)cc1Cl (stereo not drawn) | – | – | 42 | – | –
COc1cc(N)c(Cl)cc1C(=O)NC1CN(C)CCN(Cc2ccccc2)C1 (stereo not drawn) | – | – | – | – | IC50 [13]: 2.07 nM; IC50 [7]: > 1000 nM; IC50 (D(2) dopamine receptor [14]): > 1000 nM
CCN1CCN(C)CC(NC(=O)c2cc(Cl)cn3ccnc23)C1 (stereo not drawn) | – | 148 | – | > 1000 | –
CCOc1nc(NC)c(Br)cc1C(=O)NC1CN(C)CCN(CC)C1 (stereo not drawn) | – | 1.48 | – | 86.4 | –
COc1cc(N)c(Cl)cc1C(=O)NC1CCN(C)CC1 | 832 | – | – | – | –
CCN1CCN(C)C[C@@H](NC(=O)c2cc(Cl)c(NC)cc2OC)C1 | – | – | 100 | – | IC50 [7]: > 1000 nM; ED50 (Canis familiaris [10]; [17]): 0.13 mg/kg; ED50 (Canis familiaris [10]; dose 1 mg/kg): 0.13 mg/kg; IC50 (D(3) dopamine receptor [15]): 15.1 nM
COc1cc(N)c(Cl)cc1C(=O)NC1CC2CCC(C1)N2C (stereo in doubt) | 48 | – | – | – | –
CCN1CCN(C)C[C@H](NC(=O)c2cc(Br)c(NC)nc2OC)C1 | – | 1.28 | 47 | 122 | IC50 [16]: > 1000 nM; IC50 (D(3) dopamine receptor [11]): 14.3 nM
CCOc1cc(N)c(Cl)cc1C(=O)NCC1CN(Cc2ccc(F)cc2)CCO1 (stereo not drawn) [MOSAPRIDE] | 69.9 | – | – | – | Ki [9]: 1190 nM; Ki (D(2) dopamine receptor [12]): > 10000 nM
